TMEM16A act: activates or potentiates the mouse TMEM16A chloride channel; HEK293 TMEM16A/YFP-H148Q/I152L, iodide quench fluorescence; active compounds read low; Q8BHY3; 340,000 compounds, 0.3% hits; B-score at 10 µM;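 active means fluorescence-ratio B-score plate-corrected deviation score at least 3 library SD below zero, with starting fluorescence score within 5 deviations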;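 further: channel opened by trigger with iodide after compound preincubation; score built on the fluorescence ratio of max minus min over baseline; more negative score means more quench and so TMEM16A activation or potentiation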
Target sequence (Q8BHY3 whole entry, looked up): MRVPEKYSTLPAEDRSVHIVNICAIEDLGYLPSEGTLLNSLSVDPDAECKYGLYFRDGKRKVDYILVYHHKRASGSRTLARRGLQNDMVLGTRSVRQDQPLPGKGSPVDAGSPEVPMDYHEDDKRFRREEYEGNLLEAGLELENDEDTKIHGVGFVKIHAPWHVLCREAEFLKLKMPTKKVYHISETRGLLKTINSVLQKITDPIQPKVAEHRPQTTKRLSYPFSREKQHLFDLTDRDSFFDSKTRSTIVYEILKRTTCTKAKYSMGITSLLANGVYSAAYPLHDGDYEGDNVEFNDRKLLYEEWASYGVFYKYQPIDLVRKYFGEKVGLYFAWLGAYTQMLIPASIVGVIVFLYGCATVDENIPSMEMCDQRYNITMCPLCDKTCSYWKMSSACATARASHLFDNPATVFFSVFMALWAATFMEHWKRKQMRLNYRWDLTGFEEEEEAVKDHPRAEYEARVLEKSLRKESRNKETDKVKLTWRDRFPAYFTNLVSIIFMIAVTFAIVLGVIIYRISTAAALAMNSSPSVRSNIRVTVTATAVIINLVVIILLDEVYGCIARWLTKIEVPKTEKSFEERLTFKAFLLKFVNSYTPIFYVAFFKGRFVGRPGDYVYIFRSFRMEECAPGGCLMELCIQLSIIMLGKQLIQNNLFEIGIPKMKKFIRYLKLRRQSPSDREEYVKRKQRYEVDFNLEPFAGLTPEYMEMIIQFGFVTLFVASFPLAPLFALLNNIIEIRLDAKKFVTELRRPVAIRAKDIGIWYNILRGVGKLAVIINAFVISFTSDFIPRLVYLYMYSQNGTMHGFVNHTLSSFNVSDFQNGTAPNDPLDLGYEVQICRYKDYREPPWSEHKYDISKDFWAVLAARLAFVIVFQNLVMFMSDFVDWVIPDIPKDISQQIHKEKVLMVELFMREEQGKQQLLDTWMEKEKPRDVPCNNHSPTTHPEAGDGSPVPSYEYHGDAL
ANO1 block: blocks the mouse calcium-activated chloride channel TMEM16A; normalized B-score (activity score, 25-100; higher = stronger inhibition) at 10 µM; AID 588511; HEK293 TMEM16A/YFP iodide influx fluorescence, ionomycin; Q8BHY3; 310,000 compounds, 1.2% hits;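 active means ratio plate-corrected score three or more library SD toward inhibition, starting fluorescence score within five deviations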;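 further: score derived from kinetic fluorescence span divided by baseline fluorescence per well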
CHT block: inhibits the human high affinity choline transporter. Q9GZV3. CHT-expressing cells, membrane potential dye, choline response; active compounds read low. B-score at 10 µM. 310,000 compounds, 0.86% hits. AID 488975;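 active means B-score over 3 SD under the library average, and starting fluorescence ratio not unusually high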;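 further: choline stimulus applied at its EC90 after an EC20 pre-addition; B-score computed on integrated fluorescence ratio after choline addition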
CHT PAM: human CHT allosteric activation; Q9GZV3; CHT-expressing cells, membrane potential dye, choline EC20; active compounds read high; LV-AA mutant CHT in HEK293 cells; B-score at 10 µM; 310,000 compounds, 0.49% hits; AID 488977;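 active means initial fluorescence not abnormally high and integrated response B-score, plate-corrected, over 3 SD above library mean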
VIM-2 inhibitor: blocks Pseudomonas aeruginosa VIM-2 metallo-beta-lactamase; purified VIM-2, nitrocefin hydrolysis, epi-absorbance fluorescence; inhibition, % at 5.6 µM; 290,000 compounds, 0.89% hits; AID 1527;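 active means inhibition above the mean of all tested compounds plus 3 SD, cutoff set per screening run, cut at about 7.5% in these data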;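 further: red hydrolysis product quenches plate fluorescence so inhibitors raise well fluorescence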
IMP-1 inh: blocks Pseudomonas aeruginosa IMP-1 metallo-beta-lactamase; inhibition, % at 5.6 µM; 290,000 compounds, 0.45% hits; purified IMP-1, nitrocefin hydrolysis, epi-absorbance fluorescence;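 active means inhibition above the mean plus 3 SD of all compounds in the same screening run, cut at about 4.5% in these data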
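system = purified recombinant IMP-1 beta-lactamase | amount = 0.2 nM IMP-1, as dispensed | medium = HEPES buffer pH 7.1 with ZnSO4 and Brij 35 | times = 25 °C, 15 min preincubation, 25 min reaction | detection = plate fluorescence quenching by hydrolysis product, ex 480/em 530 nm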
CHT inh conf: confirmation of human choline transporter CHT inhibitors; shares compounds with CHT block; CHT-expressing cells, choline membrane potential dye; LV-to-AA substituted CHT, HEK293 cells; CHT activity remaining % of control (active compounds read low), % at 10 µM; 2,400 compounds, 70% hits; AID 493221;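 active means choline transporter activity left, mean of duplicates at 10 µM, below buffer-only control mean minus 3 SD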;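 further: depolarization triggered by choline at its EC90 following an EC20 pre-addition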
HEK293 CHT ctr: activity in parental HEK293 cells lacking CHT; shares compounds with CHT block; membrane potential ratio readout (active if shifted either direction beyond buffer ±3SD; no single direction) at 10 µM; AID 493222; 2,400 compounds, 4% hits; membrane potential dye, choline response; active = decrease or increase beyond buffer ±3SD;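 further: parental cells lack the transporter so any hit is non-specific; ratio is peak minus trough fluorescence over baseline after EC90 choline challenge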
Hits are given with their value; - = inactive; . = not tested or not shown. Compounds with a hit are over-represented: about 3.4% of the library has one in this group of screens.

SMILES	TMEM16A act	ANO1 block	CHT block	CHT PAM	VIM-2 inhibitor	IMP-1 inh	CHT inh conf	HEK293 CHT ctr
Cc1cc(OCC(=O)NCc2cccnc2)c2c(C)cc(=O)oc2c1	-	-	-	-	-	-	.	.
COc1ccccc1C(c1nnnn1Cc1ccccc1)N1CCN(C2CCCC2)CC1 (configuration not stated)	-	-	-	-	-	-	.	.
COc1ccccc1C(=O)NC(C)c1cccc2ccccc12 (configuration not stated)	-	-	-5.7	-	-	-	54%	-
Cc1cc(C)c(NC(=O)COC(=O)c2cccc3c2C(=O)c2ccccc2C3=O)c(C)c1	-	-	-5.09	-	-	-	-	-
C[C@H]1CC[C@H]2C(=O)N3[C@H](c4cccc(N5CCCC5=O)c4)[C@@H](C)CC[C@H]3C(=O)N2[C@@H]1c1cccc(N2CCCC2=O)c1	.	-	-	-	-	-	.	.
Cn1ccnc1-c1nnn(-c2ccc(Cl)c(Cl)c2)n1	-	-	-	-	.	.	.	.
COc1ccc(CN2C(=O)c3c(c(C)n(C)c3C)C2C(=O)NC2CCC(C)CC2)cc1 (configuration not stated)	-	-	-	-	-	-	.	.
Cc1ccc(-c2cc(C(=O)NCCCn3ccnc3)c3cc(Br)ccc3n2)o1	-	-	-9.24	-	-	-	24.5%	-
O=C(NCCSCc1c(F)cccc1Cl)Nc1ccccc1	-	-	-	-	-	-	.	.
Nc1c(C(=O)NCCN2CCOCC2)c2nc3ccccc3nc2n1CCc1ccccc1F	-	-	-7.8	-	-	-	30%	-
CC1=CC(=O)C(C(C)C)=C/C1=N/OS(=O)(=O)c1ccccc1	-6.5	100	-9.6	-	-	-	64%	-
O=C1c2cc(O)c(O)cc2S(=O)(=O)C1c1ccccc1 (configuration not stated)	-	-	-	-	.	.	.	.
COc1ccc(-n2c(SCC(=O)NCC3CCCO3)nc3ccccc32)cc1 (configuration not stated)	-	-	-5.5	-	-	-	-	-
O=C1N=C(N2CCOCC2)S/C1=C\c1ccccc1OS(=O)(=O)c1ccccc1	-	-	-	-	-	-	.	.
CCOC(=O)N1CCN(C(=O)c2oc3ccc(S(=O)(=O)N4CCCCCC4)cc3c2C)CC1	-	-	-6.2	-	-	-	67%	-
Cc1nc(NC(=O)c2c(-c3ccccc3Cl)noc2C)sc1C	-	-	-	-	-	-	.	.
COCCn1c(N)c(N(Cc2ccccc2)C(=O)c2ccc(-c3ccc(Cl)cc3)o2)c(=O)[nH]c1=O	-	-	-	-	.	.	.	.
O=C(NC1CCCCC1)C(c1ccc2ncccc2c1)N(Cc1ccccc1)C(=O)c1ccc2c(c1)OCCO2 (configuration not stated)	-	-	-6.7	-	-	-	47%	-
Cc1nc2c(C(=O)NCCC(C)C)c[nH]n2c(=O)c1Cl	-	-	-	-	-	-	.	.
Cc1cc(O)ccc1NS(=O)(=O)c1ccc2c3c(cccc13)C(=O)N2	-	-	-6.5	-	-	-	57%	-
CCCCN(CCCC)CCNC(=O)c1cn(C)c2ccc(S(=O)(=O)N(C)C3CCCCC3)cc2c1=O	-	-	-6.9	-	-	-	32%	-
CCOC(=O)c1nc(NNC(=O)c2ccc([N+](=O)[O-])cc2)sc1C	-	-	-9.9	-	-	-	54%	-
CC(C)CC1NC(=O)N(CC(=O)Nc2ccc(-c3ccccc3)cc2)C1=O (configuration not stated)	-	.	.	.	.	.	.	.
CC(=O)c1ccc(NC(=O)CN2CCN(c3ccccc3)CC2)cc1	-	-	-	-	-	-	.	.
COc1cccc(N2CCN(c3ncnc4c3[nH]c3ccc(F)cc34)CC2C)c1 (configuration not stated)	-	100	-7.01	-	-	-	63.3%	-
SMILES	TMEM16A act	ANO1 block	CHT block	CHT PAM	VIM-2 inhibitor	IMP-1 inh	CHT inh conf	HEK293 CHT ctr
C=CCn1c(SCc2ccc(F)cc2)nc2c1c(=O)[nH]c(=O)n2C	-	-	-6	-	-	-	-	-
CC(C)NC(=O)Cn1c(SCC(=O)NC2CCCC2)nc2ccccc21	-	-	-	-	-	-	.	.
CCN(CC)CCCN(C(=O)c1ccco1)c1nc(-c2ccc(Cl)cc2)cs1	-	-	-6.3	-	-	-	37%	-
Cc1ccc(S(=O)(=O)N2CCCC2C(=O)OCC(=O)Nc2ccc3c(c2)OCO3)cc1 (configuration not stated)	-	-	-	-	-	-	.	.
Cc1ncoc1C(=O)N1CCCC(N2CCN(c3cccc(C(F)(F)F)c3)CC2)C1 (configuration not stated)	-	-	-	-	-	-	.	.
CSc1ccccc1NC(=O)CN1CCN(S(=O)(=O)c2ccccc2[N+](=O)[O-])CC1	-	.	.	.	.	.	.	.
CN(CCC#N)C(=O)COC(=O)c1ccccc1C(=O)c1ccc(Cl)c([N+](=O)[O-])c1	-	-	-4.9	-	-	-	49%	-
O=C(Cc1ccc(-n2c(=O)c3ccccc3n(Cc3ccccc3F)c2=O)cc1)NCC1CCCO1 (configuration not stated)	-	-	-7.85	-	-	-	41.3%	-
COc1ccc(CCNc2nc(-c3ccncc3)cs2)cc1OC	-	-	-	-	-	-	.	.
CC(=O)c1ccc(NC(=S)Nc2ccc3[nH]c(=O)[nH]c3c2)cc1	-	-	-	-	-	-	.	.
O=C1c2cccc3c(Nc4ccccc4Cl)c([N+](=O)[O-])cc(c23)C(=O)N1CCO	-	-	-5.51	-	-	-	71.3%	-
COc1ccc(C(=O)NCCC2=CCCCC2)cc1OC1CCN(C(C)C)CC1	-	-	-11	-	-	-	5.1%	-
CN(C(=O)CCN1C(=O)c2ccccc2C1=O)c1ccccc1	-	-	-	-	-	-	.	.
COc1ccc(S(=O)(=O)N2CCOCC2)cc1NC(=O)CN1C(=O)NC2(CCCCC2C)C1=O (configuration not stated)	-	.	.	.	.	.	.	.
COc1ccc(N2CCN(C(=O)C3CCN(C(=O)c4cccc(Cl)c4)CC3)CC2)cc1	-	-	-	-	-	-	.	.
CC(NC(=O)Nc1nnc(C(F)(F)F)s1)N1C(=O)C2C3C=CC(C3)C2C1=O (configuration not stated)	-	-	-	-	-	-	.	.
CCCOc1ccc2ccccc2c1/C=C1\SC(=O)NC1=O	-	100	-6.39	-	-	-	-	-
Cc1cc2nc(C)c(Cl)c(=O)n2[nH]1	-	-	-7.4	-	-	-	20%	-
N#C/C(=C\c1ccc(C(=O)O)cc1)c1nc2sc3c(c2c(=O)[nH]1)CCCC3	-	.	.	.	-	-	.	.
COc1ccc(S(=O)(=O)N2CCOCC2)cc1NC(=O)CSc1nnc(N)s1	-	-	-	-	.	.	.	.
